This is an account of results in ChEMBL document CHEMBL4138248, “Discovery of naphtho[1,2-d]oxazole derivatives as potential anti-HCV agents through inducing heme oxygenase-1 expression” (Eur J Med Chem, 2018).

Data set [1] concerns Hepatitis C virus. Description: Antiviral activity against HCV JFH-1 infected in human Huh7.5 cells assessed as inhibition of viral RNA replication after 3 days by RT-qPCR method. In kind it is functional, organism-based. Conditions: Hepacivirus hominis. Background: In qPCR the cycle at which signal appears reflects the starting amount.
Data set [2] addresses T1, Heme oxygenase 1 (Homo sapiens) (UniProt P09601).
T1 sequence (whole entry): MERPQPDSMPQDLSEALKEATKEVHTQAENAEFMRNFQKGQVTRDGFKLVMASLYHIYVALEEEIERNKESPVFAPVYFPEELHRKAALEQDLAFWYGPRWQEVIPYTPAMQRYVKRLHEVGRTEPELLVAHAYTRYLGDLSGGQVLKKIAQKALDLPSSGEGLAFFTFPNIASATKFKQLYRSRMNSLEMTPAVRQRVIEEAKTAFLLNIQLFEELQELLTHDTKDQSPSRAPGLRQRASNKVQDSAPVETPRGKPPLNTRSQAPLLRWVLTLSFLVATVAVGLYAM
Description: Induction of HO-1-mediated IFN-alpha-5 mRNA expression in human Ava5 cells after 3 days by RT-qPCR method. Format: cell-based. The method, boiled down:
(§1)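 Ava5 cells were treated for 3 days at the indicated concentrations. Target mRNAs were measured by RT-qPCR with specific primers and normalized to endogenous gapdh. Results are relative to DMSO-treated cells.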

Data set [3] concerns the target T1, Heme oxygenase 1 (Homo sapiens). Description: Induction of HO-1-mediated IFN-alpha-2 mRNA expression in human Ava5 cells after 3 days by RT-qPCR method. In kind it is cell-based. In a few lines: as §1
Data set [4] is described as follows: Selectivity index, ratio of CC50 for human Ava5 cells to IC50 for HCV. In kind it is toxicity. Conditions: read-out: Ratio CC50/IC50. The method, boiled down:
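SI = CC50/IC50. CC50 comes from 72 h XTT in […] Ava5 cells. IC50 is the concentration giving 50% inhibition of HCV, measured by RT-qPCR after 3 days in Ava5 cells.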

Data set [5] concerns Hepatitis C virus. Description: (§2) Antiviral activity against HCV infected in human Ava5 cells assessed as inhibition of viral RNA replication after 3 days by RT-qPCR method. In kind it is functional, organism-based, Hepacivirus hominis. In a few lines: (§3)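 Ava5 cells (Huh-7 hepatoma cells carrying an HCV replicon, grown in DMEM/10% FBS with 1 mg·mL⁻¹ G418) were treated for 3 days with a range of concentrations. HCV RNA was measured by RT-qPCR and normalized to cellular gapdh mRNA. Values are mean ± SD of three independent experiments, each in triplicate.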

Data set [6] can be described thus: Cytotoxicity against human Ava5 cells assessed as cell viability at 200 uM after 72 hrs by XTT assay relative to control. To be noted: read-out: Activity. In kind it is cell-based. In a few lines:
(§4)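 XTT viability assay run alongside the antiviral assays. Ava5 cells were plated at 5×10^3 per well and exposed to 20 or 200 μM for 72 h at 37 °C in humidified 5% CO₂. Viability is expressed as % of untreated cells.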
On the technique in general: Tetrazolium assays rely on reduction of a dye to a coloured formazan, in cell work by metabolically active cells.

Data set [7] concerns the target T1, Heme oxygenase 1 (Homo sapiens). Description: Induction of HO-1-mediated OAS1 mRNA expression in human Ava5 cells after 3 days by RT-qPCR method. Format: cell-based. In a few lines:
as §1

The test system of data set [8] is Hepatitis C virus. As to the kind of experiment: Potency index, ratio of ribavirin IC50 to test compound IC50 for HCV. In kind it is functional, Hepacivirus hominis.
The nature of data set [9]: Cytotoxicity against human Ava5 cells assessed as cell viability at 20 uM after 72 hrs by XTT assay relative to control. Format: cell-based. Conditions: read-out: Activity. The method, boiled down: as §4
In data set [10] the target is T1, Heme oxygenase 1 (Homo sapiens). As to the kind of experiment: Induction of HO-1-mediated IFN-alpha-17 mRNA expression in human Ava5 cells after 3 days by RT-qPCR method. In kind it is cell-based. The method, boiled down:
as §1

The test system of data set [11] is Hepatitis C virus. The data set is described as §2. In kind it is functional, organism-based, Hepacivirus hominis. To be noted: Ava5, 72 h. The method, boiled down: as §3
The species named for data set [12] is Homo sapiens. Description: Effect on Keap-1 protein expression in human Ava5 cells at 0.5 to 1 uM after 3 days by Western blot method. Format: functional, cell-based. In a few lines: (§5)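 Ava5 cells were treated for 3 days at the indicated concentrations. Whole-cell lysates were immunoblotted with anti-Nrf2, anti-Keap-1, anti-bach1 and anti-GAPDH.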
On the technique in general: In western blotting, separated proteins are transferred to a membrane and probed.

In data set [13] the target is T1, Heme oxygenase 1 (Homo sapiens). Description: Induction of HO-1-mediated reduction on HCV NS3/4A protease activity in human Huh-7 cells transfected with pEG(DE4AB)SEAP/pNS3/4A after 3 days. Format: cell-based. In a few lines:
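Huh-7 cells were co-transfected with the pEG(DE4AB)SEAP reporter and the NS3/4A expression plasmid pNS3/4A, then treated for 3 days. Secreted SEAP activity reports protease activity and is expressed as fold of untreated control (set to 1). Mean ± SD, n=3.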

In data set [14] the target is T2, Nuclear factor erythroid 2-related factor 2 (Homo sapiens) (UniProt Q16236).
T2 sequence (whole entry): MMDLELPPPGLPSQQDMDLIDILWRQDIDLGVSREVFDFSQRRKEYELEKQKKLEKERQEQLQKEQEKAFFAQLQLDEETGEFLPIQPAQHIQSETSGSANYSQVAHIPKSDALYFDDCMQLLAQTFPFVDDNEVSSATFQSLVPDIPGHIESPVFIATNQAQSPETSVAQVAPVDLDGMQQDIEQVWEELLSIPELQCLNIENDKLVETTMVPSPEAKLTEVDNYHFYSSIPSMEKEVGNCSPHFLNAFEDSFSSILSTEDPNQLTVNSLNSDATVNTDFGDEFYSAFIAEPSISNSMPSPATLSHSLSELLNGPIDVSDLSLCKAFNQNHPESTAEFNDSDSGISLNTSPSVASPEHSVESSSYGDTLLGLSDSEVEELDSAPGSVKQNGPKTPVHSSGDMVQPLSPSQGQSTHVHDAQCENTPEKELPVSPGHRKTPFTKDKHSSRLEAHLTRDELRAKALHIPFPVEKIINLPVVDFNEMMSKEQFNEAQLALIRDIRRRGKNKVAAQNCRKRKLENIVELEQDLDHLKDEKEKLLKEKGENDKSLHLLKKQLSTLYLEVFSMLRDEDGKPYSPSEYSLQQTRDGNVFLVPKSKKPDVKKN
Description: Induction of Nrf2-mediated ARE transactivation in human Ava5 cells transfected with p2xARE-Luc after 3 days. In kind it is cell-based. In a few lines:
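Ava5 cells were transfected with the p2xARE-Luc reporter (ARE-driven firefly luciferase), treated for 3 days, and luciferase was measured in lysates. Normalization was to co-transfected pCMV-SEAP. Mean ± SD of three independent experiments.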

Data set [15] is described as follows: Cytotoxicity against human Ava5 cells assessed as decrease in cell viability after 72 hrs by XTT assay. Format: cell-based. In a few lines: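 XTT assay on […] Ava5 cells at 5×10^3 per well with serial dilutions for 72 h at 37 °C in 5% CO₂. CC50 is the concentration giving 50% growth inhibition.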
The species named for data set [16] is Homo sapiens. Description: Downregulation of bach-1 protein expression in human Ava5 cells after 3 days by Western blot method. Format: functional, cell-based. The method, boiled down:
as §5

The target of data set [17] is T1, Heme oxygenase 1 (Homo sapiens). As to the kind of experiment: Induction of HO-1-mediated OAS3 mRNA expression in human Ava5 cells after 3 days by RT-qPCR method. In kind it is cell-based. In a few lines: as §1

Each structure is given as a SMILES string. The source made the active and inactive calls. No cut-off for these calls is given here.

As usually defined, the IC50 is the concentration that gives 50% inhibition. As usually defined, the CC50 is the concentration that lowers cell viability or growth by half. For `COc1ccc(Nc2cc3oc(-c4ccco4)nc3c3ccccc23)cc1`, the inhibition entry in the data set with Hepatitis C virus [1] and in the data set with Hepatitis C virus [5] (Hepacivirus hominis) was “Dose-dependent effect” throughout. The Activity entry in [2], in data set [3], in data set [7], in data set [10], in [13] and in data set [14] was “Dose-dependent effect” throughout. The Activity entry (in the data set listed under Homo sapiens [16]; in [17]) was “Dose-dependent effect” throughout. Further, the selectivity ratio in data set [4] turned out to be 229. Besides, the IC50 in the data set with Hepatitis C virus [5] (Ava5, 72 h) was found to be 820 nM; with Hepatitis C virus [11], 630 nM. Further, in data set [6], the viability at 72 h, 200 µM was 32.3%. Moreover, the “Ratio IC50” value in the data set on Hepatitis C virus [8] turned out to be 21. For the same compound, the viability at 72 h, 20 µM in data set [9] turned out to be 89.5%. Besides, the result in the data set filed under Homo sapiens [12] was inactive. Further, the CC50 at 72 h in data set [15] is 144000 nM.
